Compound activity as filed in PubChem BioAssay.
PG9 Ab binder: binders of HIV-1 gp120 antibody PG9, primary screen, biochemical, TR-FRET; HIV-1 gp120 / PG9 antibody interaction; inhibition, % at 6.7 µM; TR-FRET gp120-PG9 antibody binding; 360,000 tested, 0.43% active; in the data active means inhibition above about 8.5%
NR1D1 modulator: modulators of Rev-erb alpha DNA binding, primary screen, biochemical, FITC-DNA, fluorescence polarization, uHTS; Rev-erbα–FITC-DNA binding, 90 min; Nuclear receptor subfamily 1 group D member 1 (Homo sapiens), P20393; activity, % at 10 µM; 370,000 tested, 0.79% active;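 active means activity above about 14%, limit read from the data; passing the limit was not always enough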;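 further: 0% = DMSO wells with 35 nM protein and 100% = DMSO wells with 750 nM protein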
Target sequence (P20393 whole entry, looked up): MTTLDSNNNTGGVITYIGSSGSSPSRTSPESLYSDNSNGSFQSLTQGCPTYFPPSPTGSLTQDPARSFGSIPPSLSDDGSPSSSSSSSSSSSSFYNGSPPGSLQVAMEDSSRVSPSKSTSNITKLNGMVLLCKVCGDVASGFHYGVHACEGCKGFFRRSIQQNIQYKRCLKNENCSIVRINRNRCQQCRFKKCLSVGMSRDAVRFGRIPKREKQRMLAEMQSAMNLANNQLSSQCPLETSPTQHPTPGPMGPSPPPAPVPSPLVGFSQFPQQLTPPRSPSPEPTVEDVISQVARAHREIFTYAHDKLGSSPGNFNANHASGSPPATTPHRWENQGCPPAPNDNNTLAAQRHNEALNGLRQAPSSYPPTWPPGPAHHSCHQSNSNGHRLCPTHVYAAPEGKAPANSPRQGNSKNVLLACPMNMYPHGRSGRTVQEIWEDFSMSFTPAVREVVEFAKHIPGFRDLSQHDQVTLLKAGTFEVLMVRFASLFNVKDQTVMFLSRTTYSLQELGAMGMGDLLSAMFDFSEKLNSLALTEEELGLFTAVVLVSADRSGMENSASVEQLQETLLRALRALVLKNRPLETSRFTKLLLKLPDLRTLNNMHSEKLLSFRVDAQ
NR2E3 ag-1: inhibitors of NR2E3-RetCOR corepressor binding, primary screen, NR2E3 agonist project, biochemical, TR-FRET, GST-NR2E3, biotin-RetCOR; Photoreceptor-specific nuclear receptor (Homo sapiens), Q9Y5X4; 1536-well; inhibition of corepressor binding, % at 4.78 µM; 320,000 tested, 0.12% active; AID 2300, 2010;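 active means percent inhibition above the cutoff of mean plus 3 SD of all tested compounds, set per screening campaign, cut at about 20% in these data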;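 further: 0% = DMSO wells and 100% = biotin wells as full block of FRET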
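system = GST-tagged NR2E3 plus biotinylated RetCOR corepressor | input = 1.35 nM GST-NR2E3 | also added = 7 nM biotin-RetCOR | schedule = 5 h incubation at 4 °C | measured by = TR-FRET with europium anti-GST and streptavidin-D2, 340 nm excitation | read-out = percent loss of FRET ratio relative to control wells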
NR2E3 ag-2: NR2E3 agonists in two-hybrid cells, primary screen, cell-based, luminescence, CHO-S, Gal4-NCOR/VP16-NR2E3. 360,000 tested, 0.35% active. inhibition of corepressor binding, % at 3.98 µM. Photoreceptor-specific nuclear receptor (Homo sapiens), Q9Y5X4. luciferase;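 active means inhibition above the mean of all tested compounds plus 3 SD, cut at about 70% in these data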;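 further: 0% = DMSO with NR2E3 transfected cells and 100% = cells lacking NR2E3 construct; higher means lower luciferase signal from less NR2E3 corepressor binding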
NR1D1 mod conf: modulators of Rev-erb alpha DNA binding, confirmation, biochemical, FITC-DNA, fluorescence polarization, single point; AID 1259319, 2017; shares compounds with NR1D1 modulator; 90 min; activation, % at 25 µM; 3,000 tested, 61% active;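 active means activation at or above a set limit, or at least 3 SD above the negative control mean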;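 further: 0% = 35 nM protein with DMSO and 100% = 750 nM protein high control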
RORg DNA counter: modulation of RORgamma DNA binding, dose response, counter-screen for Rev-erb alpha modulator project, biochemical, fluorescence polarization, FITC-DNA | purified RORgamma protein-FITC-DNA binding | 910 tested, 8% active | IC50, µM | shares compounds with NR1D1 modulator;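 active means Compounds whose fitted half-maximal concentration for disrupting protein-DNA binding is below 10 micromolar; the record names Rev-erb in its text, so the target is in doubt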
* marks the source's active call; other numbers are inactive results; i = inactive; · = not tested or not shown. Rows were chosen to be rich in hits. Some 1.4% of all compounds tested hit in one or more screens of this group.

SMILES	PG9 Ab binder	NR1D1 modulator	NR2E3 ag-1	NR2E3 ag-2	NR1D1 mod conf	others
O=C(N[C@H](C(=O)N1CCC[C@H]1C(=O)NC1CCCC1)c1ccccc1)C1CCCC1	0	3	·	·	·
CC(=O)O[C@H]1C[C@@]2(C)[C@@H](C[C@@H](O)C3[C@]2(C)CC[C@H]2[C@H](C)[C@H](O)CC[C@]32C)/C1=C(/CCC=C(C)C)C(=O)O (stereo partly specified)	·	1	·	·	·
COc1ccc2oc(=O)c(-c3nnc(N)s3)cc2c1	-3	0	3	-33	·
CCOC(=O)c1sc(=NC(=O)c2ccc(F)cc2)n(C)c1C	0	15	-1	-82	·
COc1ccccc1NC(=O)c1oc2ccccc2c1NC(=O)c1cc(OC)c(OC)c(OC)c1	0	100*	0	-19	69*	RORg DNA counter=>40
COC(=O)C1CN(Cc2ccccc2)CCS(=O)(=O)N1Cc1ccccc1 (stereo unspecified)	·	2	·	·	·
C=CCn1c(COc2ccc(Cl)cc2)nnc1SCC(=O)c1c(N)n(C)c(=O)n(C)c1=O	0	24*	1	-15	-14
Cc1ccc(Cl)cc1NS(=O)(=O)c1ccccc1	-2	9	·	-19	·
C=CCN1C(=O)[C@@H](CC(=O)NCCCC)[C@]2(C(=O)OC)CCCCC=C12	·	0	·	·	·
CCCC[C@@H]1C(=O)N2N=Cc3cc(C)c(C)cc3[C@H]2N2N=Cc3cc(C)c(C)cc3[C@@H]12	·	2	·	·	·
Cc1nc(N2CCN(c3ccccn3)CC2)c2c(C)c(C(=O)Nc3ccc(Br)cc3C)sc2n1	1	40*	4	1	-13
O=S(=O)(Cc1cc(NCc2ccccc2)nc(-c2ccncc2)n1)c1ccccc1	-1	17*	1	-17	44*	RORg DNA counter=>40
CC(C)Cn1c(SCC(=O)N(C)C2CCS(=O)(=O)C2)nc2cc(Cl)ccc2c1=O (stereo unspecified)	-2	4	-5	0	·
CCOc1ccc(N(CC(=O)Nc2c(C)n(C)n(-c3ccccc3)c2=O)S(=O)(=O)c2cc(OC)ccc2OC)cc1	·	-8	·	·	·
CC(=O)NS(=O)(=O)c1ccc(NC(=O)c2ccccc2C(=O)O)cc1	·	3	·	·	·
CC1(C)Cc2c(sc3nc(-c4cc5ccccc5o4)n(N)c(=O)c23)CO1	0	48*	2	-36	26*
Cc1cnc(C=NNC(N)=S)c2cccc(N)c12	-6	-24	·	19	·
O=C(NC1CCCCN(Cc2cccc(Cl)c2)C1=O)c1ccc(F)cc1 (stereo unspecified)	·	4	·	·	·
CCOC(=O)c1cc(-c2ccccc2)sc1NC(=O)C(C)OC(=O)c1cccnc1Cl (stereo unspecified)	-2	20*	3	-12	13
NC(=O)c1c(N)[nH]c(C(=O)c2ccccc2)c1-c1ccccn1	·	-2	·	·	·
CN(Cc1ccccc1)Cc1cc(=O)oc2ccccc12	-2	5	·	-30	·
COc1ccc(-n2c(SCC(=O)NCCC(C)C)nc3ccsc3c2=O)cc1	2	2	0	-9	·
COc1ccc(C(=O)Nc2cccc(-c3cnc4ccccc4n3)c2)cc1	-1	26*	1	-38	13
NS(=O)(=O)c1ccc(CCNC(=O)c2ccc3c(c2)N(Cc2ccccc2)CCS3)cc1	4	39*	2	-8	13
Cc1ccc2nc(-c3ccccc3O)c(Nc3ccc4c(c3)OCCO4)n2c1	-1	-4	-2	-4	·
SMILES	PG9 Ab binder	NR1D1 modulator	NR2E3 ag-1	NR2E3 ag-2	NR1D1 mod conf	others
COC(=O)c1cc(-c2cc3ccccc3s2)c(=O)n2c1CCC2	·	58*	·	·	40*	RORg DNA counter=>40
Cc1ccc(NC(=O)c2c(C(F)(F)F)nn(C)c2SCc2ccc(Cl)cc2)cc1C	-2	4	0	-20	·
O=C(Cn1c2ccccc2c2nc3n(c(=O)c21)CCS3)Nc1ccccc1	1	6	3	-27	·
Cc1ccc(C(=O)CSc2ncnc3sc4c(c23)CCC(C)C4)cc1 (stereo unspecified)	-1	68*	·	-22	24*
CCN(CC)c1ccc(NC(=O)c2ccc3c(c2)OCO3)cc1	-11	16*	-6	-131	1
NCCOc1ccccc1-c1ccccc1	0	3	-1	18	·
O=C1O[C@H](C(O)CO)C(O)=C1O (stereo partly specified)	·	-7	·	·	·
CCN(c1ccccc1)S(=O)(=O)c1ccc(Cl)c(C(=O)Nc2ccncc2)c1	0	-2	·	19	·
CCCn1c(-c2cccs2)nc2c1c(=O)[nH]c(=O)n2Cc1ccccc1	1	23*	-5	-15	2
Cc1ccc2[nH]c(=O)c(N3CCOCC3)c(-c3ccccc3)c2c1	0	28*	-2	4	0
N#Cc1c(-c2ccc(Cl)cc2)cc(-c2ccccc2)nc1SCC(=O)O	0	-1	6	18	·
Cc1ccc2nc(-c3ccc(NC(=O)CCS(=O)(=O)c4ccccc4)cc3)sc2c1	0	19*	2	-135	23*
O=C1OC2(c3ccc(O)cc3Oc3cc(O)ccc32)c2ccccc21	·	691*	·	·	596*
O=C(CSc1nc2[nH]ncc2c(=O)[nH]1)Nc1cccc(Cl)c1	2	0	-1	-16	·
Cc1ccc2nc(SCC(=O)Nc3ccccc3N3CCOCC3)c(C#N)cc2c1	1	28*	-1	0	18*
CC1(C)Cc2c(c(N3CCOCC3)nc3sc4c(NN)ncnc4c23)CS1	-2	28*	1	-27	34*	RORg DNA counter=>40
O=c1ccc2c(-c3ccccc3)c3ccc(O)cc3oc-2c1	-3	102*	-2	-14	99*	RORg DNA counter=>40
COc1cccc(NC(=O)N2CCc3nc(NCc4cccc(Oc5ccccc5)c4)ncc3C2)c1	0	4	·	37	·
Cc1ccccc1NC(=O)Cc1nc(COC(=O)c2cc(Cl)ccc2O)cs1	3	19*	2	-39	8
Oc1ccccc1-c1nc(N2CCCC2)c2ccccc2n1	-2	134*	1	-3	69*	RORg DNA counter=6.9*
